Measurements reported in ChEMBL document CHEMBL1152718, “Novel potent inhibitors of hepatitis C virus (HCV) NS3 protease with cyclic sulfonyl P3 cappings” (Bioorg Med Chem Lett, 2009).
Active and inactive are the calls of the source. The rule behind the calls is not given here.

Assays:
Hepatitis C virus = experiment: Antiviral activity against HCV in human Huh7 cells by replicon-based ELISA; format: functional, Hepacivirus hominis; conditions: Huh-7
In short: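 Replicon assay run only on compounds with good enzyme potency. The value is EC90, the concentration that inhibits 90% of replicon replication.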

Rattus norvegicus = experiment: (§1) AUC in rat at 3 mg/kg, po; format: ADME, organism-based, Plasma; set-up: dose 3 mg/kg, route oral; conditions: in vivo
[1] = Selectivity for HCV isolate BK NS4A-tethered single chain NS3 serine protease over human neutrophil elastase
[2] = Inhibition of HCV isolate BK NS4A-tethered single chain NS3 serine protease; set-up: species or system Hepatitis C virus (isolate BK)
In short: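 Continuous (kinetic) assay using the NS4A-tethered single-chain NS3 serine protease. The result is reported as K_i*, an equilibrium constant covering the reversible covalent ketone–serine adduct plus other inhibitor–enzyme contacts.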

[3] = as §1; format: ADME, organism-based, Plasma; set-up: dose 3 mg/kg, route oral; conditions: plasma
[4] = Bioavailability in dog; format: ADME, organism-based, Canis lupus familiaris; conditions: in vivo
[5] = Bioavailability in monkey; format: ADME, organism-based, Macaca mulatta; conditions: rhesus monkey, in vivo

| EC90 (Hepatitis C virus) [nM] | Activity (Rattus norvegicus) | Selectivity ratio [1] | Ki [2] [nM] | EC90 (Hepatitis C virus; Hepacivirus hominis) | AUC [3] [µM·h] | bioavailability [4] [%] | bioavailability [5] [%] | Structure (SMILES) | Activity (Hepatitis C virus; Hepacivirus hominis) |
| --- | --- | --- | --- | --- | --- | --- | --- | --- | --- |
| 250 | Not Active | 380 | 0.9 | – | – | – | – | C#CCCC(NC(=O)[C@@H]1[C@@H]2[C@H](CN1C(=O)[C@@H](NC(=O)N[C@H](CN1Cc3ccccc3S1(=O)=O)C(C)(C)C)C(C)(C)C)C2(C)C)C(=O)C(=O)NCC=C (some centres not stated) | – |
| – | Not Active | 1500 | 30 | – | – | – | – | C=CCNC(=O)C(=O)C(CC1CCC1)NC(=O)[C@@H]1[C@@H]2[C@H](CN1C(=O)[C@@H](NC(=O)N[C@H](CN1Cc3ccccc3S1(=O)=O)C(C)(C)C)C(C)(C)C)C2(C)C (some centres not stated) | inactive |
| – | – | 55 | 18 | inactive | – | – | – | C=CCNC(=O)C(=O)C(CCC)NC(=O)[C@@H]1[C@@H]2[C@H](CN1C(=O)[C@@H](NC(=O)N[C@H](CN1Cc3ccccc3S1(=O)=O)C1CCCCC1)C(C)(C)C)C2(C)C (some centres not stated) | – |
| 250 | – | 50 | 30 | – | 0.18 | – | – | C=CCNC(=O)C(=O)C(CCC)NC(=O)[C@@H]1[C@@H]2[C@H](CN1C(=O)[C@@H](NC(=O)N[C@H](CN1CCCCS1(=O)=O)C1CCCCC1)C(C)(C)C)C2(C)C (some centres not stated) | – |
| 150 | – | 150 | 10 | – | 0.43 | – | – | C=CCNC(=O)C(=O)C(CCC)NC(=O)[C@@H]1[C@@H]2[C@H](CN1C(=O)[C@@H](NC(=O)N[C@H](CN1Cc3sccc3S1(=O)=O)C(C)(C)C)C(C)(C)C)C2(C)C (some centres not stated) | – |
| 150 | – | 1600 | 7 | – | 0.705 | – | – | C=CCNC(=O)C(=O)C(CC1CC1)NC(=O)[C@@H]1[C@@H]2[C@H](CN1C(=O)[C@@H](NC(=O)N[C@H](CN1Cc3ccccc3S1(=O)=O)C(C)(C)C)C(C)(C)C)C2(C)C (some centres not stated) | – |
| 150 | – | 50 | 5 | – | – | – | – | C=CCNC(=O)C(=O)C(CCC)NC(=O)[C@@H]1[C@@H]2[C@H](CN1C(=O)[C@@H](NC(=O)N[C@H](CN1Cc3ccccc3S1(=O)=O)C(C)(C)C)C1(C)CCCCC1)C2(C)C (some centres not stated) | – |
| 80 | – | 6100 | 5 | – | 1.43 | – | – | C=CCNC(=O)C(=O)C(CCCC)NC(=O)[C@@H]1[C@@H]2[C@H](CN1C(=O)[C@@H](NC(=O)N[C@H](CN1Cc3ccccc3S1(=O)=O)C(C)(C)C)C(C)(C)C)C2(C)C (some centres not stated) | – |
| 150 | – | 19 | 7 | – | – | – | – | C=CCNC(=O)C(=O)C(CCC)NC(=O)[C@@H]1[C@@H]2[C@H](CN1C(=O)[C@@H](NC(=O)N[C@H](CN1Cc3ccccc3S1(=O)=O)C(C)(C)C)C1CCCCC1)C2(C)C (some centres not stated) | – |
| – | – | 650 | 3 | – | 0.373 | – | – | C=CCNC(=O)C(=O)C(CCC)NC(=O)[C@@H]1[C@@H]2[C@H](CN1C(=O)[C@@H](NC(=O)N[C@H](CN1Cc3ccccc3S1(=O)=O)C(C)(C)C)C(C)(C)C)C2(C)C (some centres not stated) | – |
| 100 | – | 10 | 14 | – | – | – | – | C=CCNC(=O)C(=O)C(CCC)NC(=O)[C@@H]1[C@@H]2[C@H](CN1C(=O)[C@@H](NC(=O)N[C@H](CN1Cc3sccc3S1(=O)=O)C(C)(C)C)C1CCCCC1)C2(C)C (some centres not stated) | – |
| 100 | – | 68 | 3 | – | – | – | – | C=CCNC(=O)C(=O)C(CCC)NC(=O)[C@@H]1[C@@H]2[C@H](CN1C(=O)[C@@H](NC(=O)N[C@H](CN1Cc3sccc3S1(=O)=O)C(C)(C)C)C1(C)CCCCC1)C2(C)C (some centres not stated) | – |
| 400 | – | 130 | 41 | – | – | – | – | C=CCNC(=O)C(=O)C(CCC)NC(=O)[C@@H]1[C@@H]2[C@H](CN1C(=O)[C@@H](NC(=O)NC1(CN3Cc4sccc4S3(=O)=O)CCCCC1)C(C)(C)C)C2(C)C (some centres not stated) | – |
| 200 | – | 230 | 11 | – | 0.09 | – | – | C=CCNC(=O)C(=O)C(CCC)NC(=O)[C@@H]1[C@@H]2[C@H](CN1C(=O)[C@@H](NC(=O)N[C@H](CN1CCCS1(=O)=O)C(C)(C)C)C(C)(C)C)C2(C)C (some centres not stated) | – |
| 230 | – | 310 | 15 | – | – | – | – | C=CCNC(=O)C(=O)C(CCC)NC(=O)[C@@H]1[C@@H]2[C@H](CN1C(=O)[C@@H](NC(=O)N[C@H](CN1C(=O)c3ccccc3S1(=O)=O)C(C)(C)C)C(C)(C)C)C2(C)C (some centres not stated) | – |
| 350 | – | – | 14 | – | – | 34 | 4 | CC(C)(C)NC(=O)N[C@H](C(=O)N1C[C@H]2[C@@H]([C@H]1C(=O)NC(CC1CCC1)C(=O)C(N)=O)C2(C)C)C(C)(C)C (some centres not stated) [BOCEPREVIR] | – |
| 350 | – | 80 | 59 | – | – | – | – | C=CCNC(=O)C(=O)C(CCC)NC(=O)[C@@H]1[C@@H]2[C@H](CN1C(=O)[C@@H](NC(=O)N[C@H](CN1CCCNS1(=O)=O)C(C)(C)C)C(C)(C)C)C2(C)C (some centres not stated) | – |
| 150 | – | 490 | 14 | – | 0.2 | – | – | C=CCNC(=O)C(=O)C(CCC)NC(=O)[C@@H]1[C@@H]2[C@H](CN1C(=O)[C@@H](NC(=O)N[C@H](CN1CCCN(C)S1(=O)=O)C(C)(C)C)C(C)(C)C)C2(C)C (some centres not stated) | – |
| 200 | – | 650 | 6 | – | 0.67 | – | – | C=CCNC(=O)C(=O)C(CCC)NC(=O)[C@@H]1[C@@H]2[C@H](CN1C(=O)[C@@H](NC(=O)N[C@H](CN1CCCCS1(=O)=O)C(C)(C)C)C(C)(C)C)C2(C)C (some centres not stated) | – |
